One block for each molecule: values may come before it.
How the values were obtained:
[1] = target: T1, Adrenergic receptor alpha-2 (Rattus norvegicus, UniProt P22086+P19328+P22909); assay: Binding affinity to alpha-2 adrenergic receptor determined by measurement of [3H]yohimbine displacement from rat cortical membrane
T1 sequence (P22086 whole entry): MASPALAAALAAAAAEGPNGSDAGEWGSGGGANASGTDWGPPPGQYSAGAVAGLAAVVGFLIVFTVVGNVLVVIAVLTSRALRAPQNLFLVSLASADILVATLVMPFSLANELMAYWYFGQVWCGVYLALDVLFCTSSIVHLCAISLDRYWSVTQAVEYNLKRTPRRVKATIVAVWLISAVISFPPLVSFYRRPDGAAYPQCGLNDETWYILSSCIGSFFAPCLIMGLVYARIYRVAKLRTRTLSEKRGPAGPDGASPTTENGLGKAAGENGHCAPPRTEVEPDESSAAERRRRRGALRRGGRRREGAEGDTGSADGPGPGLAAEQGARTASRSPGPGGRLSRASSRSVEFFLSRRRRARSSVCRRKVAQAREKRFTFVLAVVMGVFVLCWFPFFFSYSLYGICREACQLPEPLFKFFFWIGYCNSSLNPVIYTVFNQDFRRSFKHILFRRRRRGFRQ
T1 sequence (P19328 whole entry): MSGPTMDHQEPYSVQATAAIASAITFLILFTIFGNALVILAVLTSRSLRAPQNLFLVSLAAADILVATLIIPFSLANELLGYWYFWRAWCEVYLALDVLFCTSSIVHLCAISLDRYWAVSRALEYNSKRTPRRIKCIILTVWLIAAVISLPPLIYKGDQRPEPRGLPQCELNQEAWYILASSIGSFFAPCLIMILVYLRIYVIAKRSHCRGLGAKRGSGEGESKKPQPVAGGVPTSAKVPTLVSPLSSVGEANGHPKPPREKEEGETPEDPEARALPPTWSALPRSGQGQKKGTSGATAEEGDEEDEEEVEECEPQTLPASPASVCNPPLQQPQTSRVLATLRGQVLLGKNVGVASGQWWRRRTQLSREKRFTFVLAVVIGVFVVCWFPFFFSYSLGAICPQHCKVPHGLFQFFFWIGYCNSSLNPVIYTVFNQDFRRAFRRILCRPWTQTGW
T1 sequence (P22909 whole entry): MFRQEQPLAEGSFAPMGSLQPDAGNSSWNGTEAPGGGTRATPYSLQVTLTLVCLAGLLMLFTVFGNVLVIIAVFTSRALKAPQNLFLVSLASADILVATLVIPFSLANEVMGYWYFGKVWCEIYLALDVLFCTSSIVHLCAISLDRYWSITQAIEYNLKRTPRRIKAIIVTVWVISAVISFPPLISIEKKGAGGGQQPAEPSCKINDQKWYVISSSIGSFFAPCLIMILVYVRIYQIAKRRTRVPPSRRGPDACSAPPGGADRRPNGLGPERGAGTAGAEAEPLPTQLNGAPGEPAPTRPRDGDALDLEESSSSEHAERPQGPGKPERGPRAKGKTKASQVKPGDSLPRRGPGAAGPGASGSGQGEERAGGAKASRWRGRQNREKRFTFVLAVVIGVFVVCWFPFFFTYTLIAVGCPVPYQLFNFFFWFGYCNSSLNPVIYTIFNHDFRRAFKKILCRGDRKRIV

[2] = target: T2, Adrenergic receptor alpha-1 (Rattus norvegicus, UniProt P15823+P23944+P43140); assay: Binding affinity to alpha-1 adrenergic receptor determined by measurement of [3H]prazosin displacement from rat cortical membrane
T2 sequence (P15823 whole entry): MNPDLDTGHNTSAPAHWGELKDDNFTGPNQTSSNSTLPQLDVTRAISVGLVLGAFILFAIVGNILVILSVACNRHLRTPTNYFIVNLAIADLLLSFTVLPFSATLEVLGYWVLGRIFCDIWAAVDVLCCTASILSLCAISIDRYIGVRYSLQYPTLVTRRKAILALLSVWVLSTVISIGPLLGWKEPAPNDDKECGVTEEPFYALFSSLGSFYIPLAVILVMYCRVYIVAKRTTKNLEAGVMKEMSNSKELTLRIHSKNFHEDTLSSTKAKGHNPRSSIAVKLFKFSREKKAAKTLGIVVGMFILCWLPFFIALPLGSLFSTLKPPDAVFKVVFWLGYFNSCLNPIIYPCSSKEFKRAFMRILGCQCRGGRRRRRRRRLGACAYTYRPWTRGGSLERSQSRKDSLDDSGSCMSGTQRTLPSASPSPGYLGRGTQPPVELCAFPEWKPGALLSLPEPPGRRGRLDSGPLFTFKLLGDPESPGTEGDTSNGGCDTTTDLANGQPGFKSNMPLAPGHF
T2 sequence (P23944 whole entry): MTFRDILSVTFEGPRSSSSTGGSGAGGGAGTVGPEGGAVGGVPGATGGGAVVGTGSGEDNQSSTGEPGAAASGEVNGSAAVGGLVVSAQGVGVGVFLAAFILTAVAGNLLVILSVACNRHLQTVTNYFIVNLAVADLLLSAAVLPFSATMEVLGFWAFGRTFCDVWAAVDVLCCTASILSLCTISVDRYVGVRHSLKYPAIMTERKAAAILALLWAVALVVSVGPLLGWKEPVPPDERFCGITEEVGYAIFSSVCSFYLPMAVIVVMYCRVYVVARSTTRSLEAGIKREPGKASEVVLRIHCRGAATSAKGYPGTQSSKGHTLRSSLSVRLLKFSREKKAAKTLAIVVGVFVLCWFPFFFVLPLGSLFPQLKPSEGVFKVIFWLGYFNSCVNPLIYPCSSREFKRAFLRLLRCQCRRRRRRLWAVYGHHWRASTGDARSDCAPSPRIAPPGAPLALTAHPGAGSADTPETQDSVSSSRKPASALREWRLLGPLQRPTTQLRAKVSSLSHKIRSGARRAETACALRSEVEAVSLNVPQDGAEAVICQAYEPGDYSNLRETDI
T2 sequence (P43140 whole entry): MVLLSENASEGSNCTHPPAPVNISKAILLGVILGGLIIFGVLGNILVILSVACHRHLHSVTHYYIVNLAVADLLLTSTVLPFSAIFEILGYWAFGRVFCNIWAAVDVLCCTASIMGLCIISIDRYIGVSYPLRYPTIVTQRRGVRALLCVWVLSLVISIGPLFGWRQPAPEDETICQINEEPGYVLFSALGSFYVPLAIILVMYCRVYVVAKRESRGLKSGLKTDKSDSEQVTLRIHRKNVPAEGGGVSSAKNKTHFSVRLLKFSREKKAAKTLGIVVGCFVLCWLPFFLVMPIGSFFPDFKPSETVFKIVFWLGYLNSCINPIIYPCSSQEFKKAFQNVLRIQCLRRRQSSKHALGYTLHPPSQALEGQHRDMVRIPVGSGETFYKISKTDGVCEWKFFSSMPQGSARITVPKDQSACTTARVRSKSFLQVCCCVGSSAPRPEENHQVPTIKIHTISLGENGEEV
Procedure, shortened: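 Male Sprague-Dawley rat (150-200 g) cerebral cortex membranes, washed in 50 mM Tris-HCl/0.5 mM EDTA pH 7.4. 250 µg membrane protein incubated with 0.5 nM [3H]prazosin for 30 min at 25 °C in a 0.5 mL volume. Nonspecific binding defined by 10 µM phentolamine. IC50 estimated graphically; Ki calculated by Cheng-Prusoff.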

- Log Ki [1]: -7.78
- Log Ki [2]: -4.8
SMILES: CS(=O)(=O)N1CCC[C@@H]2CN3CCc4c([nH]c5ccccc45)[C@@H]3C[C@@H]21

- Log Ki [1]: -8.82
- Log Ki [2]: -5.13
SMILES: COc1ccc2c(c1)CCN1C[C@H]3CCCN(S(=O)(=O)Cc4ccccc4)[C@@H]3C[C@@H]21

- Log Ki [1]: -5.96
- Log Ki [2]: -5.58
SMILES: CS(=O)(=O)N1CCC[C@H]2CN3CCc4ccccc4[C@@H]3C[C@H]21

- Log Ki [1]: -9.15
- Log Ki [2]: -4.89
SMILES: Cc1ccc2c(c1)CCN1C[C@H]3CCCN(S(C)(=O)=O)[C@H]3C[C@@H]21

- Log Ki [1]: -8.43
- Log Ki [2]: -4.92
SMILES: COc1ccc2c(c1)CCN1C[C@H]3CCCN(S(N)(=O)=O)[C@H]3C[C@@H]21

- Log Ki [1]: -8.82
- Log Ki [2]: -5.33
SMILES: C=CS(=O)(=O)N1CCC[C@@H]2CN3CCc4cc(OC)ccc4[C@@H]3C[C@@H]21

- Log Ki [1]: -8.65
- Log Ki [2]: -5.48
SMILES: COc1cccc2c1[C@@H]1C[C@H]3[C@H](CCCN3S(C)(=O)=O)CN1CC2

- Log Ki [1]: -5.82
- Log Ki [2]: -5.76
SMILES: CCCCS(=O)(=O)N1CCC[C@H]2CN3CCc4ccccc4[C@@H]3C[C@H]21

- Log Ki [1]: -6.88
- Log Ki [2]: -4.85
SMILES: COc1ccc2c(c1)CCN1C[C@@H]3CCCN(S(C)(=O)=O)[C@@H]3C[C@@H]21

- Log Ki [1]: -7.54
- Log Ki [2]: -5.8
SMILES: CS(=O)(=O)N1CC[C@@H]2CN3CCc4ccccc4[C@@H]3C[C@@H]2C1

- Log Ki [1]: -8.3
- Log Ki [2]: -5.19
SMILES: O=S(=O)(c1ccc(Cl)cc1)N1CCC[C@@H]2CN3CCc4ccccc4[C@@H]3C[C@@H]21

- Log Ki [1]: -8.74
- Log Ki [2]: -6.03
SMILES: CN(C)S(=O)(=O)N1CCC[C@@H]2CN3CCc4ccccc4[C@@H]3C[C@@H]21

- Log Ki [1]: -8.95
- Log Ki [2]: -5.13
SMILES: COc1ccc2c(c1)CCN1C[C@H]3CCCN(S(=O)(=O)CCl)[C@@H]3C[C@@H]21

- Log Ki [1]: -8.69
- Log Ki [2]: -5.38
SMILES: O=S(=O)(c1ccc(F)cc1)N1CCC[C@@H]2CN3CCc4ccccc4[C@@H]3C[C@@H]21

- Log Ki [1]: -7.84
- Log Ki [2]: -5.2
SMILES: COc1ccc2c(c1)CCN1C[C@@H]3CCCN(S(C)(=O)=O)[C@H]3C[C@@H]21

- Log Ki [1]: -8.2
- Log Ki [2]: -5.27
SMILES: CS(=O)(=O)N1CCC[C@@H]2CN3CCc4cc(O)ccc4[C@@H]3C[C@@H]21

- Log Ki [1]: -6.4
- Log Ki [2]: -5.2
SMILES: CS(=O)(=O)N1CC[C@H]2C[C@H]3c4ccccc4CCN3C[C@H]2C1

- Log Ki [1]: -7.42
- Log Ki [2]: -5.3
SMILES: CCCCS(=O)(=O)N1CCC[C@H]2CN3CCc4ccccc4[C@@H]3C[C@@H]21

- Log Ki [1]: -7.25
- Log Ki [2]: -5.65
SMILES: CS(=O)(=O)N1CCC[C@H]2CN3CCc4ccccc4[C@@H]3C[C@@H]21

- Log Ki [1]: -8.66
- Log Ki [2]: -5.33
SMILES: Nc1ccc(S(=O)(=O)N2CCC[C@@H]3CN4CCc5ccccc5[C@@H]4C[C@@H]32)cc1

The remaining lines, values behind:

SMILES: CC(C)CS(=O)(=O)N(C)[C@@H]1CCN2CCc3ccccc3[C@@H]2C1
- Log Ki [1]: -8.04
- Log Ki [2]: -5.7

SMILES: CN1C[C@H]2CCCN(S(C)(=O)=O)[C@H]2C[C@H]1c1ccc2c(c1)OCO2
- Log Ki [1]: -5.38
- Log Ki [2]: -4.82

SMILES: COc1ccc2c(c1)CCN1C[C@H]3CCCN(S(=O)(=O)NC(C)(C)C)[C@H]3C[C@@H]21
- Log Ki [1]: -7.78
- Log Ki [2]: -5.26

SMILES: COc1cc2c(cc1OC)[C@@H]1C[C@H]3[C@H](CCCN3S(=O)(=O)CC(C)C)CN1CC2
- Log Ki [1]: -8.1
- Log Ki [2]: -4.46

SMILES: CS(=O)(=O)N1CCC[C@H]2[C@H]3c4cc5c(cc4CCN3CC[C@@H]21)OCO5
- Log Ki [1]: -6.4
- Log Ki [2]: -5.06

SMILES: CS(=O)(=O)N1CCC[C@@H]2CN3CCc4cc5c(cc4[C@@H]3C[C@H]21)OCO5
- Log Ki [1]: -9.19
- Log Ki [2]: -5.32

SMILES: CS(=O)(=O)N1CCC[C@@H]2CN(CCc3ccccc3)CC[C@@H]21
- Log Ki [1]: -6.12
- Log Ki [2]: -5.51

SMILES: COc1cc2c(cc1Br)[C@@H]1C[C@@H]3[C@H](CCCN3S(C)(=O)=O)CN1CC2
- Log Ki [1]: -8.3
- Log Ki [2]: -5.25

SMILES: COc1cc2c(cc1OC)[C@@H]1C[C@H]3[C@H](CCCN3S(C)(=O)=O)CN1C(C)C2 (stereo partly drawn)
- Log Ki [1]: -7.08
- Log Ki [2]: -4.93

SMILES: CN1C[C@@H]2CCCN(S(C)(=O)=O)[C@@H]2C[C@H]1c1ccc2c(c1)OCO2
- Log Ki [1]: -6.13
- Log Ki [2]: -5.55

SMILES: CS(=O)(=O)N1CCC[C@H]2CN3CCc4cc5c(cc4[C@@H]3C[C@@H]21)OCO5
- Log Ki [1]: -7.56
- Log Ki [2]: -5.65

SMILES: CS(=O)(=O)N1CCC[C@H]2CN3CCc4cc5c(cc4[C@@H]3C[C@H]21)OCO5
- Log Ki [1]: -7.24
- Log Ki [2]: -5.95

SMILES: COc1ccc2c(c1)CCN1C[C@H]3CCCN(S(=O)(=O)c4cccs4)[C@@H]3C[C@@H]21
- Log Ki [1]: -8.83
- Log Ki [2]: -5.01

SMILES: COc1ccc(OC)c2c1CCN1C[C@H]3CCCN(S(C)(=O)=O)[C@H]3C[C@@H]21
- Log Ki [1]: -7.37
- Log Ki [2]: -5.63
